Measured values as given in ChEMBL document CHEMBL1157608, “The discovery of 4-{1-[({2,5-dimethyl-4-[4-(trifluoromethyl)benzyl]-3-thienyl}carbonyl)amino]cyclopropyl}benzoic acid (MK-2894), a potent and selective prostaglandin E2 subtype 4 receptor antagonist” (J Med Chem, 2010).

Columns and labels:
[1] = species: Rattus norvegicus; experiment: Analgesic activity against complete Freund's adjuvant-induced Sprague-Dawley rat inflammatory pain assessed as inhibition of chronic paw swelling; type: functional
Summary of the method: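 Adjuvant-induced arthritis in rats: CFA injected into primary paw on day 0; oral dosing in 0.5% methocel once daily for 9 days starting day 9; secondary paw swelling measured; plasma levels taken 24 h after final dose; n = 7/group; 1-way ANOVA/Dunnett's vs vehicle.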

[2] = system: Rattus norvegicus; experiment: Analgesic activity in po dosed Sprague-Dawley rat assessed as inhibition of carrageenan-induced mechanical hyperalgesia relative to control; type: functional
Summary of the method: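 SD rats given subplantar carrageenan; compound dosed orally as a single dose; mechanical hyperalgesia read at 3 h post carrageenan, 1 h post dose; inhibition expressed vs vehicle control; n = 10-20/group; 1-way ANOVA/Dunnett's.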

[3] = target: T1, Prostaglandin E2 receptor EP3 subtype (Homo sapiens, UniProt P43115); experiment: Displacement of [3H]PGE2 from human EP3 receptor expressed in HEK293-EBNA cells by scintillation counting; type: cell-based
T1 sequence (P43115 whole entry): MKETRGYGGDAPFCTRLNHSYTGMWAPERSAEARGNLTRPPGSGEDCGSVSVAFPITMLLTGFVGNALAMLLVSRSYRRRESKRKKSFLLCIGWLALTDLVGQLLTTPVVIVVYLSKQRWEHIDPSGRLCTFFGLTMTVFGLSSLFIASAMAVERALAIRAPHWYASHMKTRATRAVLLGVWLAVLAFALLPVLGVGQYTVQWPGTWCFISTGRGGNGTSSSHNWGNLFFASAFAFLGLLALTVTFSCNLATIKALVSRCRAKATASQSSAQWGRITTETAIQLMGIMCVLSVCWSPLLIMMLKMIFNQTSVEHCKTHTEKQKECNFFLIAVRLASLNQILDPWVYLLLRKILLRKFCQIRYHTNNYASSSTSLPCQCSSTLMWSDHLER
Summary of the method: (§1)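 Radioligand binding on membranes from HEK 293(EBNA) clonal lines overexpressing each prostanoid receptor, using the respective 3H-prostaglandin or thromboxane ligand; EP4 binding also run with 10% human serum; Ki as means of at least three experiments (rEP2, rEP3 n = 1).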

[4] = target: Prostaglandin E2 receptor EP2 subtype (Homo sapiens, UniProt P43116); experiment: Displacement of [3H]PGE2 from human EP2 receptor expressed in HEK293-EBNA cells by scintillation counting; type: cell-based; summary of the method: as §1
[5] = target: T2, Prostaglandin E2 receptor EP4 subtype (Homo sapiens, UniProt P35408); experiment: Antagonist activity at human EP4 receptor expressed in HEK293 cells assessed as inhibition of PGE2-induced cAMP accumulation by scintillation proximity assay; type: functional, cell-based
Summary of the method: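 HEK 293 cells; inhibition of PGE2-induced cAMP accumulation measured, with and without 10% human serum; means of at least three experiments.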

[6] = target: Prostaglandin F2-alpha receptor (Homo sapiens, UniProt P43088); experiment: Displacement of [3H]PGF2alpha from human FP receptor expressed in HEK293-EBNA cells by scintillation counting; type: cell-based; summary of the method: as §1
[7] = target: Prostacyclin receptor (Homo sapiens, UniProt P43119); experiment: Displacement of [3H]iloprost from human IP receptor expressed in HEK293-EBNA cells by scintillation counting; type: cell-based; summary of the method: as §1
[8] = target: T3, Prostaglandin D2 receptor 2 (Homo sapiens, UniProt Q9Y5Y4); experiment: Displacement of [3H]PGD2 from human DP2 receptor expressed in HEK293-EBNA cells by scintillation counting; type: cell-based; summary of the method: as §1
T3 sequence (Q9Y5Y4 whole entry): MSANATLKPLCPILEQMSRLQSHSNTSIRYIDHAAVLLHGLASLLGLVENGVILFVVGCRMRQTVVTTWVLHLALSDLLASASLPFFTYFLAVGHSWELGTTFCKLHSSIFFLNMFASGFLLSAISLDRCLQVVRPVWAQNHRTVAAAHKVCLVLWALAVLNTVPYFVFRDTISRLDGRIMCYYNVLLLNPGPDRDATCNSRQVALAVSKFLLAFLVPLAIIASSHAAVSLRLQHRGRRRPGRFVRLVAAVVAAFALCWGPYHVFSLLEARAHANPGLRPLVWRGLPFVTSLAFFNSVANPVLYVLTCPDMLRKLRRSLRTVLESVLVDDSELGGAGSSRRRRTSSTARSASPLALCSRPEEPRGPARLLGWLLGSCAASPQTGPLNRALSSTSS

[9] = target: T4, Prostaglandin E2 receptor EP1 subtype (Homo sapiens, UniProt P34995); experiment: Displacement of [3H]PGE2 from human EP1 receptor expressed in HEK293-EBNA cells by scintillation counting; type: cell-based; summary of the method: as §1
T4 sequence (P34995 whole entry): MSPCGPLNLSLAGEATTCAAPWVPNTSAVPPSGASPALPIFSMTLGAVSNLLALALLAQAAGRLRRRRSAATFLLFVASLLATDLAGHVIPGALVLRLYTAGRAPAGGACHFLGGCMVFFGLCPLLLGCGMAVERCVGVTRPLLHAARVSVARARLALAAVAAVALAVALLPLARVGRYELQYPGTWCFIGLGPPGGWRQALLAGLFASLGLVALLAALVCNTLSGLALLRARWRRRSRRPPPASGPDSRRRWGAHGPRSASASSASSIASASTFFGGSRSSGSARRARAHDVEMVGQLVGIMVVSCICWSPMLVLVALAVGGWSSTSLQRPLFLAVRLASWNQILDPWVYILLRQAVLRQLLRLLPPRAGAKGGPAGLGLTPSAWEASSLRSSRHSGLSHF

[10] = target: T5, Prostaglandin D2 receptor (Homo sapiens, UniProt Q13258); experiment: Displacement of [3H]PGD2 from human DP1 receptor expressed in HEK293-EBNA cells by scintillation counting; type: cell-based; summary of the method: as §1
T5 sequence (Q13258 whole entry): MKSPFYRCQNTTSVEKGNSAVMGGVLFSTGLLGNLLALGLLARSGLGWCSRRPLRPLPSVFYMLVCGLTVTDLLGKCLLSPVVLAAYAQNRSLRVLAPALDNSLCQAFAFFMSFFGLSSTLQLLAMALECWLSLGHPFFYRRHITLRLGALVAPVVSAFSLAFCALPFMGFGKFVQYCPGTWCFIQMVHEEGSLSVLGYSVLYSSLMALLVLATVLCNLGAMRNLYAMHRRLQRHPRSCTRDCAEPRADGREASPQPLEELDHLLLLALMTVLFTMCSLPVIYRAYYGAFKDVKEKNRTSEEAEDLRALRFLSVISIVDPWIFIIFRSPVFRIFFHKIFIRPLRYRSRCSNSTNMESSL

[11] = target: T6, Thromboxane A2 receptor (Homo sapiens, UniProt P21731); experiment: Displacement of [3H]SQ29548 from human TP receptor expressed in HEK293-EBNA cells by scintillation counting; type: cell-based; summary of the method: as §1
T6 sequence (P21731 whole entry): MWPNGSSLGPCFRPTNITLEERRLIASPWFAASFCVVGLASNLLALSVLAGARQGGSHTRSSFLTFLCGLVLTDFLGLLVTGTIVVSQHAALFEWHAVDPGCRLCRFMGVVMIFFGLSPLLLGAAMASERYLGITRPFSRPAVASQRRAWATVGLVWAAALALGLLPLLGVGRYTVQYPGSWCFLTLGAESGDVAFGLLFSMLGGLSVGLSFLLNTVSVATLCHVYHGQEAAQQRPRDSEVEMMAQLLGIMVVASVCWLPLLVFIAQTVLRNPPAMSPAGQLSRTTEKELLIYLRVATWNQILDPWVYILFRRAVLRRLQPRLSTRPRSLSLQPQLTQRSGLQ

[12] = target: T2, Prostaglandin E2 receptor EP4 subtype; experiment: Displacement of [3H]PGE2 from human EP4 receptor expressed in HEK293-EBNA cells by scintillation counting; type: cell-based; summary of the method: as §1

T2 sequence (P35408 whole entry): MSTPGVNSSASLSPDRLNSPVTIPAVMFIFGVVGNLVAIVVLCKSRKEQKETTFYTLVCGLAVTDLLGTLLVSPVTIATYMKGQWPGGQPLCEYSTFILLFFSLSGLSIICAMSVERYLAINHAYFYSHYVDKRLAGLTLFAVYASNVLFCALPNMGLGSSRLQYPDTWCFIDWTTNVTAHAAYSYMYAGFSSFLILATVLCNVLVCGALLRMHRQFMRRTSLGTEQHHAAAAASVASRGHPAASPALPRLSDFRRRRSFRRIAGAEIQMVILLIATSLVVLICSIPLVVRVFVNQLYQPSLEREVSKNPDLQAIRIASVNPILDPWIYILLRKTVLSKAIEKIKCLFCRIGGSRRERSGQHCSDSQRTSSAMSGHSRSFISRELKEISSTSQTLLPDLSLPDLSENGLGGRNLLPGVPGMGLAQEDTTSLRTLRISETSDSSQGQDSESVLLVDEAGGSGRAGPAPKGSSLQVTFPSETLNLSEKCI
Prostaglandin E2 receptor EP2 subtype, sequence (P43116 whole entry): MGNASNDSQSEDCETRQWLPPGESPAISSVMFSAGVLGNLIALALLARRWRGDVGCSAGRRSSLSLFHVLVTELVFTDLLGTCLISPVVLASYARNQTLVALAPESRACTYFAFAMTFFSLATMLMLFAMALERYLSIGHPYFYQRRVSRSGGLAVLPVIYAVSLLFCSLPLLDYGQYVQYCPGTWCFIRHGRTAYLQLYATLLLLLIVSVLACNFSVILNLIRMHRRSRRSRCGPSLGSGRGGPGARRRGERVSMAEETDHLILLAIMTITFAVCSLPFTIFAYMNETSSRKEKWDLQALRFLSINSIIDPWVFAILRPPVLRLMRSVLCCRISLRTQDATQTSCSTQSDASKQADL
Prostaglandin F2-alpha receptor, sequence (P43088 whole entry): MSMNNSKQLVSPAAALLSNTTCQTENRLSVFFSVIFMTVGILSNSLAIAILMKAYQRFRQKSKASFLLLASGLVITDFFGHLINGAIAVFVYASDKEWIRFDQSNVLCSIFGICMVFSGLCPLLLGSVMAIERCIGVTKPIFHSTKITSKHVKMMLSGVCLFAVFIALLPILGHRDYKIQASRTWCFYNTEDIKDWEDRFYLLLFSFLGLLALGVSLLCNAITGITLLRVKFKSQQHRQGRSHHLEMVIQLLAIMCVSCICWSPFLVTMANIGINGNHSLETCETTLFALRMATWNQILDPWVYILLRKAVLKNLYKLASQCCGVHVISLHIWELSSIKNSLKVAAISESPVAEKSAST
Prostacyclin receptor, sequence (P43119 whole entry): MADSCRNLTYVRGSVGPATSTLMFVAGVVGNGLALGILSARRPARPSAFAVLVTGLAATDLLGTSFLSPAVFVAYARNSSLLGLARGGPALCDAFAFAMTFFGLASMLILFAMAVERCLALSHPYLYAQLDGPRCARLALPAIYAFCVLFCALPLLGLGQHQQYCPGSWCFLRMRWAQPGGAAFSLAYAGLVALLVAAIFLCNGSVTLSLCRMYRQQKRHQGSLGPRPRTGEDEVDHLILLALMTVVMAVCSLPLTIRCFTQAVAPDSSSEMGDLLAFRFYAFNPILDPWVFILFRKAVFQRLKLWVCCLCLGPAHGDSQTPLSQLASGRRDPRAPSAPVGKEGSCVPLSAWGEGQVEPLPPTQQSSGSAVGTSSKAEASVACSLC

Row | SMILES | ED50 [1] | inhibition (INH) [2] [%] | Ki [3] [nM] | Ki [4] [nM] | IC50 [5] [nM] | Ki [6] [nM] | Ki [7] [nM] | Ki [8] [nM] | Ki [9] [nM] | Ki [10] [nM] | Ki [11] [nM] | Ki [12] [nM]
1 | CS(=O)(=O)c1ccc(C2=C(c3ccc(F)c(F)c3)C(=O)OC2)cc1 | 0.5 mg/kg | 70 | – | – | – | – | – | – | – | – | – | –
2 | C[C@H](NC(=O)c1c(Cl)sc(Cl)c1Cc1cccc(Cl)c1)c1ccc(C(=O)O)cc1 | – | – | > 456 | 746 | 3.6 | > 456 | > 456 | > 456 | > 456 | > 456 | > 456 | –
3 | Cc1sc(C)c(C(=O)N[C@@H](C)c2ccc(C(=O)O)cc2)c1Cc1ccc(C(F)(F)F)cc1 | – | – | > 5470 | 1190 | 4.5 | > 5470 | > 5470 | > 5470 | > 5470 | > 5470 | > 5470 | –
4 | CS(=O)(=O)c1ccc(C2=C(c3ccccc3)C(=O)OC2)cc1 [ROFECOXIB] | 0.7 mg/kg | – | – | – | – | – | – | – | – | – | – | –
5 | C[C@@H](NC(=O)c1c(Cl)sc(Cl)c1Cc1cccc(Cl)c1)c1ccc(C(=O)O)cc1 | – | – | > 224 | 384 | 1.8 | > 224 | > 224 | > 224 | > 224 | > 224 | > 224 | 0.87
6 | COc1cccc(OC)c1C1(C(=O)NS(=O)(=O)Cc2ccc(N3Cc4c(c(OCC(F)(F)F)c5cccnc5c4OCC(F)(F)F)C3=O)c(C)c2)CC1 | 0.003 mg/kg/day | – | – | – | – | – | – | – | – | – | – | –
7 | Cc1sc(C)c(C(=O)N[C@@H](C)c2ccc(C(=O)O)cc2)c1Cc1cccc(Cl)c1 | – | – | > 2230 | 467 | 8.6 | > 2230 | > 2230 | > 2230 | > 2230 | > 2230 | > 2230 | –
8 | C[C@H](NC(=O)c1cscc1Cc1cccc(Cl)c1)c1ccc(C(=O)O)cc1 | – | – | > 7280 | 16 | 12 | > 7280 | > 7280 | > 7280 | > 7280 | > 7280 | > 7280 | 6.4
9 | Cc1sc(C)c(C(=O)N[C@@H](C)c2ccc(C(=O)O)cc2)c1Cc1cccc(C(F)(F)F)c1 | – | – | > 3460 | 800 | 4.7 | > 3460 | > 3460 | > 3460 | > 3460 | > 3460 | > 3460 | 2.5
10 | Cc1sc(C)c(C(=O)NC2(c3ccc(-c4nn[nH]n4)cc3)CC2)c1Cc1ccc(C(F)(F)F)cc1 | – | – | > 501 | > 29000 | 2.3 | > 501 | > 501 | > 501 | > 501 | > 501 | > 501 | 0.63
11 | O=C(O)c1ccc(CNC(=O)c2c(Cl)sc(Cl)c2Cc2cccc(Cl)c2)cc1 | – | – | > 628 | 43 | 1.6 | > 628 | > 628 | > 628 | > 628 | > 628 | > 628 | 0.72
12 | Cc1sc(C)c(C(=O)N[C@@H](C)c2ccc(C(=O)O)cc2)c1Cc1ccc(Cl)cc1 | – | – | > 2120 | 202 | 5.4 | > 2120 | > 2120 | > 2120 | > 2120 | > 2120 | > 2120 | 2.9
13 | Cc1sc(C)c(C(=O)NC2(c3ccc(C(=O)O)cc3)CC2)c1Cc1cccc(C(F)(F)F)c1 | – | – | > 4990 | > 29100 | – | > 4990 | > 4990 | > 4990 | > 4990 | > 4990 | > 4990 | 0.75
